An excerpt weighted towards active compounds, which were near 2.3% of everything screened.
TRPC6 activator = activators of mouse TRPC6 channel; 0.13% of 310,000 active; B-score at 10 µM; AID 2550; HEK293-TRPC6 membrane potential dye fluorescence; stronger effect = higher value;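 active means B-score of the integrated fluorescence ratio above library mean plus 3 SD, and starting fluorescence ratio within library mean plus 5 SD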;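 further: higher score means more depolarization so channel activation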
TRPC4 act = TRPC4 (mouse) channel activation. Q9QUQ5. HEK293 TRPC4beta/mu-opioid, Fluo4 calcium fluorescence; stronger effect = higher value. B-score at 10 µM. 0.49% of 310,000 active;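 active means B-score above 5 SD of library B-scores, and initial fluorescence ratio not above library mean plus 5 SD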;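 further: positive B-score marks a calcium rise read as TRPC4 activation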
Target sequence (Q9QUQ5 whole entry, looked up): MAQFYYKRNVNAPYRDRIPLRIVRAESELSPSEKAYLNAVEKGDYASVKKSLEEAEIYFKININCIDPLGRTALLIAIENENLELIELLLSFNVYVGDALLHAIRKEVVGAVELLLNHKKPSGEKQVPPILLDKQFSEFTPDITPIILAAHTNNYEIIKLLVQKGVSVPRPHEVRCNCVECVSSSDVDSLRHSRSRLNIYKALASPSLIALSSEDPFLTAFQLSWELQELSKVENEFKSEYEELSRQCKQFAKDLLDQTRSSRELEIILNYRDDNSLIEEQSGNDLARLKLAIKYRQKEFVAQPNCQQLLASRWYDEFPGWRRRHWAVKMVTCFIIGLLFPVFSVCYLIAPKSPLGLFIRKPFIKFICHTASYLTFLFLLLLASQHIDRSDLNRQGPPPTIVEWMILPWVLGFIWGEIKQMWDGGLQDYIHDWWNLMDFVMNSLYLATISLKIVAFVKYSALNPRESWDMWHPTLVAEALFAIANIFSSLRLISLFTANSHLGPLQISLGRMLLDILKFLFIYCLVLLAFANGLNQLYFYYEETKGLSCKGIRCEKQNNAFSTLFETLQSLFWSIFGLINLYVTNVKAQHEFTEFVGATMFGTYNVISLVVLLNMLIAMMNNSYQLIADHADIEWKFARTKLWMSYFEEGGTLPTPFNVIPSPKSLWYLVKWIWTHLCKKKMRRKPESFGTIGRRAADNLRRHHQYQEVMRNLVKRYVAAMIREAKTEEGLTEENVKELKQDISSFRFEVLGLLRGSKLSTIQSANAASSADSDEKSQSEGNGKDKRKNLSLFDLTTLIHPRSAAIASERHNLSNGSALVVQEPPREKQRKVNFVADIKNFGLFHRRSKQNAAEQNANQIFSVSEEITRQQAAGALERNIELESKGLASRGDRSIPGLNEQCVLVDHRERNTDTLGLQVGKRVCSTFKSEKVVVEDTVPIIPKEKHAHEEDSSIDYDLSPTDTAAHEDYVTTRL
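Incubation: 45 min room-temperature Fluo4 loading, 110 s read / System: HEK293 cells stably co-expressing mouse TRPC4beta and mu-opioid receptor / Signal: Fluo4 fluorescence, kinetic / Control set: buffer (low) and maximal DAMGO (high) / Measure: integrated baseline-normalised fluorescence ratio, converted to per-well B score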
TRPC4 potent = TRPC4 (mouse) allosteric potentiation; B-score at 10 µM; HEK293 TRPC4beta/mu-opioid, DAMGO EC20, Fluo-4 Ca2+ flux; stronger effect = higher value; AID 2227; 0.42% of 310,000 active; Q9QUQ5;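 active means B-score of calcium response area above 5 SD of library B-scores, with initial fluorescence ratio within 5 SD of library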
TRPC6 inh = mouse TRPC6 channel inhibition. Q61143. HEK293-TRPC6, membrane potential dye, ACh-evoked depolarization; stronger effect = lower value. B-score at 10 µM. 1.1% of 310,000 active. AID 2553;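 active means B-score under library mean minus 3 SD, initial fluorescence not abnormally high, positive integrated signal ratio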;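 further: B-score derived from integrated fluorescence ratio over the kinetic read; more negative B-score means stronger inhibition of depolarization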
TRPC4 inh = TRPC4 (mouse) channel inhibition. HEK293 TRPC4beta/mu-opioid, DAMGO-evoked Fluo4 calcium flux; stronger effect = lower value. B-score at 10 µM. 0.39% of 300,000 active. AID 2247;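 active means B-score over 3 SD under the library average, no early fluorescence shift, positive overall ratio signal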
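test system = HEK293 cells with stable TRPC4beta plus mu-opioid receptor expression | detection = Fluo4 Ca2+ flux fluorescence | read-out = integrated fluorescence ratio relative to baseline, converted to per-well B score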
Numbers stand for hits; n = inactive.

SMILES | TRPC6 activator | TRPC4 act | TRPC4 potent | TRPC6 inh | TRPC4 inh
Cc1cccc(-n2ccnc2CN2CCC(CO)(Cc3ccccc3)CC2)c1 | n | n | n | n | -7
CCOC(=O)C1(CC2CCCCO2)CCN(Cc2nc3ccccc3[nH]2)CC1 (centres undefined) | n | 115 | n | n | n
CCOc1ccc(OCC(=O)OCC(=O)N(CC(C)C)c2c(N)n(Cc3ccccc3)c(=O)[nH]c2=O)cc1 | n | n | n | n | n
Cn1c(-c2ccc(F)cc2)cnc1NCc1ccc(F)cc1 | n | n | n | n | -6
C=CCc1cc(Cl)ccc1OCCCn1ccnc1 | n | n | 19 | n | n
CCOc1cc(/C=C2\CN(CC)C/C(=C\c3ccc(O)c(OCC)c3)C2=O)ccc1O | n | n | 17 | n | n
COC(=O)Cn1ccc2cc(S(=O)(=O)N3CCCCC3)ccc21 | n | n | n | n | n
Nc1ccc(Oc2ccccc2-c2ccccc2)cc1 | n | n | 14 | n | n
O=C(Nc1ccon1)c1csc2ccccc12 | n | n | n | n | -7
CC12CCC(=O)N1C(C(=O)N1CCN(c3ccc(C(F)(F)F)cc3[N+](=O)[O-])CC1)CS2 (centres undefined) | n | n | n | n | n
Cc1ccc(CNc2ccc3c(c2)ncn3C)cc1 | n | n | n | n | n
COC(=O)c1ccc(NS(=O)(=O)c2cc(-c3cc(C)no3)ccc2OC)cc1 | n | n | n | n | n
CN(C)S(=O)(=O)N1CCN(c2ccccc2Cl)CC1 | n | n | n | n | n
CCNC(=O)N1c2ccc(OCC)cc2C(C)=CC1(C)C | n | n | n | n | -7
CC(=O)Nc1cccc(OCCCNS(=O)(=O)c2ccc(C#N)cc2)c1 | n | n | n | n | n
CCCNC(=S)NCc1ccc(Cl)cc1 | n | n | n | n | n
COc1ccc(CN2C(=NC(=O)C3CCCO3)SC3CS(=O)(=O)CC32)cc1OC (centres undefined) | n | n | n | n | n
O=C(NC(Cc1ccccc1)C(=O)O)/C(=C/c1ccc(Br)cc1)NC(=O)c1ccc(Br)o1 (centres undefined) | n | n | n | n | n
CC1CCN(C(=O)N2c3ccccc3Sc3ccccc32)CC1 | n | n | n | n | n
O=S(=O)(CCN1C=CC(C(F)(F)F)=NCC1)c1ccc(Cl)cc1Cl | n | n | n | n | n
CCOC(=O)CSc1nnc(NC(=O)CN2CCCCC2)s1 | n | n | n | n | n
CC(=O)c1ccc(Nc2nc(C)cc(C)n2)cc1 | n | n | n | n | n
COc1ccc(CCNc2nc(C)nc3c2oc2ccccc23)cc1OC | n | n | n | n | n
Cc1cc(S(=O)(=O)N2CCCCC2)ccc1OCC(=O)N1CCOCC1 | n | n | n | n | n
O=C1CC(c2ccc(O)cc2)Oc2cc(O)cc(O)c21 (centres undefined) | n | n | n | n | n
SMILES | TRPC6 activator | TRPC4 act | TRPC4 potent | TRPC6 inh | TRPC4 inh
COc1cccc(CC2(CO)CCCN(Cc3ccccc3-c3ccco3)C2)c1 (centres undefined) | n | 43 | n | n | -7
Cc1[nH]c2c(ccc3ccccc32)c1C1C(CCN)C1(C)C (centres undefined) | n | 70 | n | n | n
O=C(Nc1nnc(-c2ccccc2)o1)c1ccc(Cl)cc1 | n | 48 | n | n | n
CCCC(=O)Nc1c(-c2ccccc2Cl)c(=O)c2ccccc2n1C | n | n | n | n | n
CC(C)C[C@H](NC(=O)N1CCn2c1nc1ccccc12)C(=O)NCC1CCCO1 (some centres undefined) | n | n | n | n | n
COc1ccc(CNCCc2ccc(Cl)cc2)cc1OCc1ccccc1 | n | 47 | n | n | n
COc1ccc(-n2c3c(cc(C(=O)NNc4ccccc4)c2=O)C(=O)CC(C)(C)C3)cc1 | n | 70 | n | n | n
CC(C)COc1ccc(-c2nn(-c3ccccc3)cc2CO)cc1 | n | n | 10 | n | n
CCOC(=O)C1(CCOc2ccccc2)CCN(Cc2ccc(C(=O)OC)cc2)CC1 | n | n | n | n | n
CCn1ccc(C(=O)N2CCN(c3ncccn3)CC2)n1 | n | n | n | n | n
Cc1nnc(C)c2c(C)n(-c3ccc(Cl)c(N)c3)c(C)c12 | n | n | n | n | n
COc1ccccc1Nc1nnc(SCC(=O)N2CCCC2)s1 | n | n | n | n | n
CNC(=O)C(=O)NCCC1CCCCN1S(=O)(=O)c1cccs1 (centres undefined) | n | n | n | n | n
Cc1ccc(-c2nc3c(Cl)cc(Cl)cc3c(=O)n2O)cc1 | n | 112 | n | n | n
CCOC(=O)c1ccccc1NC(=O)COC(=O)CC1CCCCC1 | n | n | n | n | n
Cn1c(=O)cc(OCCCC(=O)NCCN2CCN(c3ccccc3F)CC2)c2ccccc21 | n | n | n | n | n
CCN1CCN(C(c2cc3cccc(C)c3[nH]c2=O)c2nnnn2Cc2ccccc2)CC1 (centres undefined) | n | 76 | n | n | n
NS(=O)(=O)c1ccc(NC(=O)CN2CCCN(S(=O)(=O)c3ccc(F)cc3)CC2)cc1 | n | n | n | n | n
CC(=O)Nc1ccc(S(=O)(=O)Nc2nc3ccccc3nc2N2CCc3ccccc3C2)cc1 | n | n | n | n | n
Cc1ccnc(NS(=O)(=O)c2cc(C(F)(F)F)ccc2Cl)c1 | n | n | n | n | n
Cc1ccc(NC(=O)CN2C(=O)NC3(CCc4ccccc43)C2=O)cc1S(=O)(=O)N1CCCCC1 (centres undefined) | n | n | n | n | n
Cn1c(COc2ccc(F)cc2)nnc1SCC(=O)NC1CC1 | n | n | n | n | n
CC(=O)c1c(O)c(C)c(O)c2c1OC1=CC(=O)C(C(C)=O)C(=O)[C@@]12C (some centres undefined) | n | 90 | n | n | -6
COC(=O)c1ccc2c(=O)n(CCN3CCOCC3)c(SCC(=O)Nc3ccc(C)cc3)nc2c1 | n | n | n | n | n
O=C(NCCCN1CCOCC1)c1ccc(NC(=O)C2COc3ccccc3O2)cc1 (centres undefined) | n | 78 | n | n | -6
SMILES | TRPC6 activator | TRPC4 act | TRPC4 potent | TRPC6 inh | TRPC4 inh
O=C1NC(c2ccccc2)=C(c2nc3ccccc3s2)C(c2ccc(F)cc2)N1 (centres undefined) | n | n | 11 | n | n
Cc1oc(-c2ccccc2Cl)nc1CS(=O)CC(=O)NCCCN1CC(C)CC(C)C1 (centres undefined) | n | 95 | n | n | n
CCCCN(CC)CCNC(=O)C1CCCN(S(=O)(=O)c2cccc3nsnc23)C1 (centres undefined) | n | 73 | n | n | n
NC(=O)N=Nc1c(O)[nH]c2c(Br)cc(Br)cc12 | n | n | 11 | n | n
O=C(NCCc1ccc(C(F)(F)F)cc1)C1CCC(=O)N(CCCc2ccccc2)C1 (centres undefined) | n | n | n | n | n
C=CCn1c(CNC(=O)c2ccccc2F)nnc1SCC(=O)N1CCOCC1 | n | n | n | n | n
